Assay [1] in a line: S. cerevisiae growth inhibition in permissive medium (OD615), pilot counter-assay for S. cerevisiae lifespan shortening project, permissive growth control (AID 705;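 active = growth inhibition above 25% in both replicates, a cutoff set 3 SD above the mean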). The following applies: OD615, 24 h, at 10 µM, active compounds read high. In outline: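 Test system: Saccharomyces cerevisiae strain carrying genetically modified DeaD replicative-lifespan system; buffer or medium: SC raffinose/galactose permissive medium; dosing: one dose 10 µM, DMSO 0.25% final; times: 24 h exposure, 30 °C; measured by: OD at 615 nm; read-out basis: growth inhibition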

The nature of assay [2]: S. cerevisiae growth inhibition in restrictive medium, OD615, pilot screen, restrictive growth control, yeast lifespan reduction project (AID 706;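 active = growth inhibition above a set limit, 3 SD over mean compound inhibition, in both replicates, cut at about 43% in these data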;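 also: modified DeaD lifespan yeast strain shifted to restrictive glucose medium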). The following applies: OD615, 48 h, at 10 µM, active compounds read high. In outline: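 material = engineered S. cerevisiae DeaD strain | buffer or medium = glucose-based CSMM-D restrictive medium | dosing = one concentration, 10 µM final, 0.25% DMSO | schedule = 4 h pre-growth plus 48 h compound exposure, 30 °C | detection = OD615 absorbance reading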

The nature of assay [3]: doxorubicin toxicity protection in MRP-1 cells – H69AR cells, CellTiter-Glo, duplicate, MRP-1 activator project, pilot screen (AID 807).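 Also: compound pretreatment 18-22 h then 72 h combined with doxorubicin; 0% = doxorubicin alone and 100% = vehicle without doxorubicin.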 Conditions: H69AR viability with doxorubicin, CellTiter-Glo luminescence; at 10 µM; active compounds read high. On the technique in general: In ATP-based viability assays light output follows the ATP content of the culture.
A short description of assay [4]: viability of HCT116 without oncogenic beta-catenin – human colon tumor cells, pilot screen (AID 823;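 active = cell viability at or below a set limit in both duplicate runs, the limit being the all-compound median minus 4 SD, cut at about 23% in these data, passing the limit was not always enough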;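 also: 0% = wells killed by 20 µM Hyamine and 100% = untreated DMSO cell wells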). The following applies: HCT116 beta-catenin knockout viability, CellTiter-Glo, 60 h; at 10 µM; active compounds read low.
Assay [5] is described as follows: viability of PTEN-null HCT116 cells – cell-based, HCT116 clonal line, CellTiter-Glo, pilot screen (AID 824;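 active = viability at or below 27.92% in each of two runs, the all-compound median minus 4 SD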;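 also: 0% = 20 µM Hyamine control and 100% = vehicle cell control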). The following applies: HCT116 PTEN-deleted viability, 60 h, at 10 µM, active compounds read low.
Assay [6] in a line: RAM pathway blockade in budding yeast – dse1pr::URA3 reporter, 5-FOA selection, pilot screen (AID 869;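 active = inhibition over a set limit, the all-compound mean plus 3 SD, in both replicate runs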;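 also: 0% = DMSO wells with no growth and 100% = 10 µM 1-NA-PP1 with full growth; RAM network block rescues cells from 5-FOA so hits raise OD615 growth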). Conditions: S. cerevisiae dse1pr::URA3 5-FOA growth, OD615, 2 d; at 10 µM; active compounds read high; strain carries analog-sensitive mutant Cbk1 kinase.
A short description of assay [7]: RAM signaling pathway blockade in yeast – S. cerevisiae, Pdr1DBD-CYC8 efflux-inhibited sensitized strain, primary screen (AID 1298;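 active = RAM network inhibition above 8.4% in each of two replicates, 3 SD over the compound average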;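 also: 0% = DMSO untreated cells without growth and 100% = 10 µM 1-NA-PP1 full growth; higher means more yeast growth rescued from 5-FOA killing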). Conditions: S. cerevisiae cbk1-as DSE1-URA3 strain, 5-FOA growth OD615, 2 d; at 50 µM; active compounds read high.

The term viability denotes a read-out of living cells in per cent, often relative to untreated cells. For orientation: inhibition means the change of the read-out against control, counted positive when it falls.

Structures are written as SMILES. Unmarked numbers belong to inactive results. Inconclusive results are not listed. The source made the active and inactive calls.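 The calls were made as follows, unless noted: active = viability increase at or above a cutoff of the median across tested compounds plus 3 SD (cut at about 8.5% in these data, passing the limit was not always enough); inconclusive = some gains above the cutoff, reason not given; inactive = the rest.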

For `Cc1oc(-c2cccc(Cl)c2)nc1CN1CCCC(C(=O)NC(C)c2ccc3c(c2)OCCO3)C1` (centres undefined), the growth inhibition in assay [1] was -7.17%; in assay [2] it was -16.3%. For the same compound, the viability increase in assay [3] is -4.74%. Besides, the viability is 33.7% in assay [4] and 37.5% in assay [5]. In addition, in assay [6], the inhibition was 2.46%. The RAM network inhibition in assay [7] is 5.6%.
As to `Cc1cccc2sc(NC(=O)c3ccc(Cl)s3)nc12`, the results for the growth inhibition in assay [1] and in assay [2] were -21.9% and -21.5%, respectively. Further, the viability increase in assay [3] was -7.7%. Also, the viability is 68.7% in assay [4] and 56% in assay [5]. The inhibition in assay [6] was 2.64%. In addition, in assay [7], the RAM network inhibition was 5.32%.
With `O=C(NCc1cccnc1)c1cnn2ccccc12`, the growth inhibition in assay [1] was -7.88%; in assay [2], -0.235%. Also, in assay [3], the viability increase was -1.28%. Also, the results for the viability in assay [4] and in assay [5] were 106% and 90.9%, respectively. Moreover, the inhibition in assay [6] was 1.62%. Further, the RAM network inhibition in assay [7] is 0.38%.
In the case of `N#Cc1nc(-c2ccccc2F)oc1NCCN1CCOCC1`, the growth inhibition in assay [1] was -19.2%; in assay [2], -36.8%. In addition, in assay [3], the viability increase is -1.89%. Also, the viability in assay [4] is 104%; in assay [5], 95%. Besides, in assay [6], the inhibition was 1.17%. Further, the RAM network inhibition in assay [7] was 0.32%.
Take `O=S(=O)(Nc1cccc(-c2nc3cccnc3s2)c1)c1ccc2c(c1)OCCO2`: the growth inhibition in assay [1] is -0.93%; in assay [2], 13.3%. Besides, the viability increase in assay [3] is 0.73%. In addition, the viability in assay [4] was 97.7%; in assay [5], 85.3%. Besides, in assay [6], the inhibition was 3.69%. For the same compound, the RAM network inhibition in assay [7] is 5.51%.
For the compound `CCCn1c(CN(Cc2ccccc2)Cc2ccccc2)nc2c1c(=O)n(C)c(=O)n2C`, the growth inhibition was -1.94% in assay [1] and -8.84% in assay [2]. Moreover, the viability increase in assay [3] is 0.21%. The viability in assay [4] is 69.2%; in assay [5], 59.7%. Moreover, the inhibition in assay [6] is 1.22%. Also, in assay [7], the RAM network inhibition is 8.87%.
Regarding `CCc1ccc(NC(=O)CSc2nnc(Cc3cccn3C)n2-c2ccc(F)cc2)cc1`, the growth inhibition was 4.25% in assay [1] and 12.9% in assay [2]. Moreover, the viability increase in assay [3] was -5.81%. For the same compound, the viability is 77.2% in assay [4] and 68.9% in assay [5]. For the same compound, the inhibition in assay [6] was 0.05%. In addition, in assay [7], the RAM network inhibition was 7.15%.
In the case of `Cc1ccc(NC(=O)CSC2=C(C#N)C(c3ccc4c(c3)OCO4)C3=C(CCCC3=O)N2)c(C)c1` (centres undefined), the growth inhibition in assay [1] is 21.3%; in assay [2] it was 59.1% (active). Also, the viability increase in assay [3] was -5.27%. In addition, the viability in assay [4] is 73.7%; in assay [5], 72.7%. In addition, in assay [6], the inhibition was 1.4%. The RAM network inhibition in assay [7] was 5.06%.
Regarding `CCOC(=O)C1CCN(C(=O)c2oc3ccc(S(=O)(=O)N4CCCCCC4)cc3c2C)CC1`, the results for the growth inhibition in assay [1] and in assay [2] were 0.58% and -20.9%, respectively. For the same compound, in assay [3], the viability increase is -3.23%. Also, the viability is 72.8% in assay [4] and 78.9% in assay [5]. Further, in assay [6], the inhibition is 1.73%. In assay [7], the RAM network inhibition was 0.3%.
Take `Cc1ccc(C(=O)NCCCn2ccnc2)o1`: the growth inhibition in assay [1] is -1.7%; in assay [2] it was -6.83%. Also, the viability increase in assay [3] is 0.23%. Besides, the values for the viability in assay [4] and in assay [5] were 101% and 97.8%, respectively. Besides, in assay [6], the inhibition was -0.265%. In addition, in assay [7], the RAM network inhibition was 3.73%.
Take `O=C(CSc1nc2c(c(=O)n1-c1ccc(Cl)cc1)SCC2)Nc1ccc2c(c1)OCCO2`: the values for the growth inhibition in assay [1] and in assay [2] were -7.54% and 10.9%, respectively. Also, the viability increase in assay [3] is -2.7%. Besides, the viability in assay [4] is 92%; in assay [5] it was 84.8%. Besides, the inhibition in assay [6] is 2.02%. Also, in assay [7], the RAM network inhibition is 4.16%.
As for `CCOc1ccccc1N1CCN(C(=O)c2cc(C)oc2C)CC1`, the growth inhibition in assay [1] was -10.5%; in assay [2] it was -5.64%. Further, the viability increase in assay [3] was -3.37%. Further, the viability is 89.2% in assay [4] and 93.9% in assay [5]. In addition, in assay [6], the inhibition is 0.04%. In addition, the RAM network inhibition in assay [7] is 0.7%.
In the case of `CC(=O)Nc1ccc(-c2cc(NC(C)=O)n(-c3ccccc3)n2)cc1`, the growth inhibition in assay [1] was 2.46%; in assay [2] it was -0.26%. Moreover, in assay [3], the viability increase was -1.76%. The viability in assay [4] is 104%; in assay [5] it was 91.7%. Moreover, the inhibition in assay [6] was 0.97%. For the same compound, the RAM network inhibition in assay [7] was 3.1%.
Consider `O=C(N1CCN(c2ccc(F)cc2)CC1)C12CC3CC(CC(C3)C1)C2`, for which the growth inhibition in assay [1] is -15.7%; in assay [2], -5.23%. Besides, in assay [3], the viability increase is -0.18%. Besides, the viability in assay [4] was 84.1%; in assay [5], 83.6%. Also, the inhibition in assay [6] is 0.94%. The RAM network inhibition in assay [7] is 11.5%.
In the case of `COC(=O)CCC(=O)Nc1nc(-c2ccccc2)cs1`, the figures for the growth inhibition in assay [1] and in assay [2] were -18.5% and -17.9%, respectively. In addition, the viability increase in assay [3] was -0.35%. The viability in assay [4] is 99%; in assay [5], 99.1%. For the same compound, the inhibition in assay [6] is 0.475%. Also, the RAM network inhibition in assay [7] was 11%.
`CC1CC(C)CN(C(=O)C(NS(=O)(=O)c2ccc3c(c2)oc(=O)n3C)C(C)C)C1` (centres undefined): the figures for the growth inhibition in assay [1] and in assay [2] were -16% and -5.28%, respectively. Besides, in assay [3], the viability increase is -2.67%. Moreover, the viability was 103% in assay [4] and 93.6% in assay [5]. In assay [6], the inhibition is -0.355%. Also, the RAM network inhibition in assay [7] was 6.92%.
For `Cc1nn(-c2cccc(C(F)(F)F)c2)c(Cl)c1/C=N/n1cnnc1`, the figures for the growth inhibition in assay [1] and in assay [2] were -2.49% and 17%, respectively. Moreover, in assay [3], the viability increase was -6.44%. Moreover, the viability in assay [4] is 87.7%; in assay [5], 85.7%. Moreover, in assay [6], the inhibition was -0.18%. For the same compound, the RAM network inhibition in assay [7] was 1.77%.

Source of the values: PubChem BioAssay.
